From article PMC10948974 (Nature chemical biology, 2023)

Key:
MEK1–NL + BRAF-V600E = MEK1–NL + BRAF-V600E (Homo sapiens, UniProt Q02750); test: MEK1–NL NanoBRET coexpression assay with BRAF-V600E; assay type: binding; settings: 1 μM Tram-bo
MEK1–BRAF = MEK1–BRAF (Homo sapiens, UniProt Q02750); test: Co-IP of MEK1 and FLAG-tagged BRAF from treated HEK293T cells; assay type: cell-based; settings: 1 μM compound, 24 h
Summary of the method: (§1)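 HEK293T cells (350,000/well) were transfected 24 h after seeding using Fugene HD. FLAG-BRAF or FLAG-KSR1 was given at 1 μg ml−1 for FLAG pulldown, or 0.5 μg ml−1 for endogenous MEK1 pulldown, each with 9 μg ml−1 carrier DNA. After 24 h, cells got 1 μM compound (0.1% DMSO) for 24 h. 100 μg of lysate was captured on anti-FLAG, anti-MEK1 or normal IgG beads (1 h, 4 °C), then eluted and western blotted for BRAF, MEK1 and FLAG.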

MEK1–KSR1 = MEK1–KSR1 (Homo sapiens, UniProt Q02750); test: Co-IP of MEK1 and FLAG-tagged KSR1 from treated HEK293T cells; assay type: cell-based; settings: 1 μM compound, 24 h
Summary of the method: as §1

[1] = biological target: 14–3–3–NL + MEK1 + BRAF-R509H (Homo sapiens, UniProt Q02750); test: 14–3–3–NL NanoBRET assay with dimer mutant BRAF-R509H; assay type: binding; settings: 14–3–3–NL–Tram-bo assay configuration
[2] = biological target: 14–3–3–NL + MEK1 + KSR1-R665H (Homo sapiens, UniProt Q02750); test: 14–3–3–NL NanoBRET assay with dimer mutant KSR1-R665H; assay type: binding; settings: 14–3–3–NL–Tram-bo assay configuration
[3] = biological target: 14–3–3–NL + MEK1 + CRAF-R401H (Homo sapiens, UniProt Q02750); test: 14–3–3–NL NanoBRET assay with dimer mutant CRAF-R401H; assay type: binding; settings: 14–3–3–NL–Tram-bo assay configuration

| Compound | decrease in potency (calculated Ki) with BRAF-V600E versus WT BRAF (MEK1–NL + BRAF-V600E) | effect on MEK1–BRAF interaction (co-IP) (MEK1–BRAF) | effect on MEK1–KSR1 interaction (co-IP) (MEK1–KSR1) | change in potency, BRAF-R509H versus BRAF [1] | change in potency, KSR1-R665H versus KSR1 [2] | change in potency, CRAF-R401H versus CRAF [3] |
| --- | --- | --- | --- | --- | --- | --- |
| CNS(=O)(=O)Nc1nccc(Cc2c(C)c3ccc(Oc4ncccn4)cc3oc2=O)c1F [CH5126766] | ~ 100 fold | stabilized | stabilized | insensitive |  |  |
| O=C(c1ccc(F)c(F)c1Nc1ccc(I)cc1F)N1CC(O)([C@@H]2CCCCN2)C1 [cobimetinib] |  |  |  | significant increase in potency | decrease in potency |  |
| CC(=O)Nc1cccc(-n2c(=O)n(C3CC3)c(=O)c3c(Nc4ccc(I)cc4F)n(C)c(=O)c(C)c32)c1 [trametinib] |  | specifically reduced |  | insensitive | small but significant decrease in potency |  |
| trametiglue |  | stabilized | stabilized | insensitive | decrease in potency | decrease in potency |
